Results gathered from unrelated publications.
Target: Protein kinase C theta type (PRKCQ, Homo sapiens, UniProt Q04759)

SMILES	test	conditions	remaining binding
CN(CCCC(F)(F)F)c1nccc(-c2cnn3ncccc23)n1	binding	1 µM	100%
COc1ncc2cc3ccccc3nc2c1C#N	cell-free assay, competition with immobilised ligand	5 µM	94%
CN(c1ccnc(CNc2nc(Nc3ccc4c(c3)CC(=O)N4)ncc2C(F)(F)F)n1)S(C)(=O)=O	cell-free assay, competition with immobilised ligand	1 µM	55%
CN(C)c1nccc(-c2cnc3ncccn23)n1	binding	1 µM	75%
CNC(=O)[C@@H]1CC[C@@H](n2c(-c3ccc4cnccc4c3)nc3ccc(C(=O)NCc4cccc(C(N)=O)c4)cc32)C1	binding, competition with immobilised ligand	1 µM	63%
CO[C@H]1CC[C@H](CNc2ccc(S(=O)(=O)NC(=O)c3ccc(N4CCN(CC5=C(c6ccc(Cl)cc6)CC(C)(C)CC5)CC4)cc3Oc3cnc4[nH]ccc4c3)cc2[N+](=O)[O-])CC1	cell-free assay, competition with immobilised ligand	1 µM	89%
Cc1cnn2ncc(-c3ccnc(N(C)C)n3)c2c1	binding	1 µM	99%
CS(=O)(=O)N1CCCC(NC(=O)[C@H](CCC2CCCCC2)NC(=O)c2ccc(CNc3ncnc4c3nnn4-c3ccccc3)cc2)C1 (stereo partly shown)	cell-free assay, competition with immobilised ligand	0.1 µM	90%
O=C(c1ccc(Nc2ncc(Cl)c(-c3ccc(Cl)s3)n2)cc1)N1CCC(N2CCCC2)CC1	binding, competition with immobilised ligand	1 µM	60%
O=C(NCC1CCOCC1)c1n[nH]cc1NC(=O)c1c(F)cccc1F	binding, competition with immobilised ligand	1 µM	100%
CN(c1nccc(-c2cnn3ncccc23)n1)C1CC1	binding	1 µM	100%
CS(=O)(=O)N1CCCC(NC(=O)[C@H](CCC2CCCCC2)NC(=O)c2ccc(CNC(=O)c3cnc4ccccn34)cc2)C1 (stereo partly shown)	cell-free assay, competition with immobilised ligand	0.1 µM	97%
COc1cnc(Nc2cccc(S(N)(=O)=O)c2)nc1N1CCN(c2ccccc2)C(=O)C1	binding, competition with immobilised ligand	1 µM	100%
O=C(c1ccc(Nc2nccc(-c3cc4ccccc4s3)n2)cc1)N1CCC(N2CCCC2)CC1	binding, competition with immobilised ligand	1 µM	56%
COc1ccc2c(c1)O[C@@H](c1ccc(OC)c(OC)c1)C[C@H]2NC(=O)C1(c2ccc3c(c2)OC(F)(F)O3)CC1	cell-free assay, competition with immobilised ligand	1 µM	98%
N[C@@H]1CCN(c2nccc(-c3cnn4ncccc34)n2)C1	binding	1 µM	100%
Cc1cc(NC(=O)c2cccc(S(F)(F)(F)(F)F)c2)cc(-n2ccn3nc(-c4cccnc4)cc23)c1	cell-free assay, competition with immobilised ligand	1 µM	60.3%
COc1ccnn2ncc(-c3ccnc(N(C)C)n3)c12	binding	1 µM	81%
O=C(NC[C@@H]1[C@H]2CN(C(=O)OCc3cc(C(F)(F)F)cc(C(F)(F)F)c3)C[C@@H]12)c1ccc2[nH]nnc2c1	cell-free assay, competition with immobilised ligand	1 µM	100%
O=C(c1ccc(Nc2ncc(Cl)c(-c3cc4ccccc4s3)n2)cc1)N1CCC(N2CCCC2)CC1	binding, competition with immobilised ligand	1 µM	23%
C[C@H]1CCN(c2nccc(-c3cnn4ncccc34)n2)C1	binding	1 µM	100%
FC(F)(F)Oc1cccc(-c2cnc3ccc(-c4ccncc4)nn23)c1	cell-free assay, competition with immobilised ligand	5 µM	85%
